Values after ≈ are worked out from the molar mass of the structure shown.
Columns and labels:
Trichophyton benhamiae [1] = assay: Antifungal activity against Trichophyton mentagrophytes MUCC 665 after 48 hrs by disc diffusion method; type: functional, Arthroderma benhamiae
Summary of the method: (§1)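 Agar well diffusion on plates inoculated with spore suspension in normal saline from cultures on Sabouraud's broth. Wells punched and loaded with test samples or griseofulvin at 10 mg mL^-1, with DMSO as negative control. Incubated 48 h at 37 °C.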

[2] = Anthelmintic activity against Megascoplex konkanensis ICARBC 211 assessed as mean death time; type: functional
Summary of the method: (§2)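 Earthworms exposed to test suspensions at 2 mg mL^-1 (0.2% w/v), made by triturating compound with Tween 80 (0.5%) and distilled water, then mechanically stirred 30 min. Mebendazole suspension prepared alike as reference. Paralysis and death times recorded; death confirmed by no movement in 50 °C water. Means from triplicate sets.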

[3] = Growth inhibition of EAC cells at 125 ug/mL after 3 hrs; type: functional; details: Mus musculus, Ehrlich
Summary of the method: (§3)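 DLA and EAC cells passaged intraperitoneally in albino mice, harvested after 15–20 days and adjusted to 1 × 10⁶ cells/mL. Dilutions in Dulbecco's medium (500–31.25, some down to 3.91 µg/mL; 5-FU reference) mixed 1:1 with cells and held 3 h at 37 °C. Trypan blue exclusion gave % growth inhibition; CTC50 by graphical extrapolation.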

[4] = Growth inhibition of DLA cells at 500 ug/mL after 3 hrs; type: functional; details: Mus musculus; summary of the method: as §3
Pontoscolex corethrurus [5] = assay: Anthelmintic activity against Pontoscolex corethrurus ICARBC 408 assessed as mean paralyzing time; type: functional; summary of the method: as §2
Microsporum audouinii [6] = assay: Antifungal activity against Microsporum audouinii MUCC 545 after 48 hrs by disc diffusion method; type: functional; summary of the method: as §1
[7] = Anthelmintic activity against Megascoplex konkanensis ICARBC 211 assessed as mean paralyzing time; type: functional; summary of the method: as §2
Candida albicans [8] = assay: Antifungal activity against Candida albicans MUCC 29 after 48 hrs by tube dilution method; type: functional
Summary of the method: (§4)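 Tube dilution MIC as for bacteria (seven concentrations, 200–3.1 […]), with DMSO in place of DMF. Tubes inoculated with fungal culture and incubated 48 h at 37 °C. MIC read from presence or absence of growth.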

[9] = Growth inhibition of EAC cells after 3 hrs; type: functional; details: Mus musculus, Ehrlich; summary of the method: as §3
[10] = Growth inhibition of EAC cells at 250 ug/mL after 3 hrs; type: functional; details: Mus musculus, Ehrlich; summary of the method: as §3
[11] = Growth inhibition of DLA cells at 250 ug/mL after 3 hrs; type: functional; details: Mus musculus; summary of the method: as §3
Trichophyton benhamiae [12] = assay: Antifungal activity against Trichophyton mentagrophytes MUCC 665 after 48 hrs by tube dilution method; type: functional, Arthroderma benhamiae; summary of the method: as §4
Eudrilus [13] = assay: Anthelmintic activity against Eudrilus sp. assessed as mean death time; type: functional
Summary of the method: (§5)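 Earthworms exposed to test suspensions at 2 mg mL−1, prepared by triturating compound with Tween 80 (0.5%) and distilled water, stirring 30 min, then diluting to 0.2% w/v. Mebendazole suspension was made the same way. Death was confirmed by moving worms into 50 °C warm water and looking for movement. Mean death time (min) taken from triplicate sets.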

[14] = Growth inhibition of DLA cells after 3 hrs; type: functional; details: Mus musculus; summary of the method: as §3
Pontoscolex corethrurus [15] = assay: Anthelmintic activity against Pontoscolex corethrurus ICARBC 408 assessed as mean death time; type: functional; summary of the method: as §5
[16] = Growth inhibition of DLA cells at 62.5 ug/mL after 3 hrs; type: functional; details: Mus musculus; summary of the method: as §3
[17] = Growth inhibition of EAC cells at 31.25 ug/mL after 3 hrs; type: functional; details: Mus musculus, Ehrlich; summary of the method: as §3
Bacillus subtilis [18] = assay: Antibacterial activity against Bacillus subtilis NCIM 2063 after 18 hrs by tube dilution method; type: functional; details: NCIM 2063, 18 h
Summary of the method: (§6)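 Tube dilution MIC. Stock diluted in sterile broth to seven concentrations from 200 to 3.1 […]. Each tube inoculated with one loopful of test bacterium and incubated 18 h at 37 °C. MIC read from presence or absence of growth.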

Escherichia coli [19] = assay: Antibacterial activity against Escherichia coli NCIM 2065 after 18 hrs by disc diffusion method; type: functional
Summary of the method: (§7)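 Modified Kirby-Bauer disc diffusion. Plates inoculated with spore suspension (about 6 × 10⁴ spores mL^-1). Sterile 6 mm paper discs carried test samples at 10 mg mL^-1; ciprofloxacin disc as reference, DMF disc as negative control. Plates held 18 h at 37 °C. Inhibition zone diameters (mm) averaged over triplicate sets.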

Pseudomonas aeruginosa [20] = assay: Antibacterial activity against Pseudomonas aeruginosa NCIM 2034 after 18 hrs by disc diffusion method; type: functional; summary of the method: as §7
Escherichia coli [21] = assay: Antibacterial activity against Escherichia coli NCIM 2065 after 18 hrs by tube dilution method; type: functional; details: NCIM 2065, 18 h
Bacillus subtilis [22] = assay: Antibacterial activity against Bacillus subtilis NCIM 2063 after 18 hrs by disc diffusion method; type: functional; summary of the method: as §7
Staphylococcus aureus [23] = assay: Antibacterial activity against Staphylococcus aureus NCIM 2079 after 18 hrs by tube dilution method; type: functional; details: NCIM 2079, 18 h; summary of the method: as §6
[24] = Growth inhibition of EAC cells at 500 ug/mL after 3 hrs; type: functional; details: Mus musculus, Ehrlich; summary of the method: as §3
Pseudomonas aeruginosa [25] = assay: Antibacterial activity against Pseudomonas aeruginosa NCIM 2034 after 18 hrs by tube dilution method; type: functional; details: NCIM 2034, 18 h; summary of the method: as §6
[26] = Growth inhibition of EAC cells at 62.5 ug/mL after 3 hrs; type: functional; details: Mus musculus, Ehrlich; summary of the method: as §3
[27] = Growth inhibition of DLA cells at 125 ug/mL after 3 hrs; type: functional; details: Mus musculus; summary of the method: as §3
Eudrilus [28] = assay: Anthelmintic activity against Eudrilus sp. assessed as mean paralyzing time; type: functional; summary of the method: as §2
Candida albicans [29] = assay: Antifungal activity against Candida albicans MUCC 29 after 48 hrs by disc diffusion method; type: functional; summary of the method: as §1
Aspergillus niger = assay: Antifungal activity against Aspergillus niger MUCC 177 after 48 hrs by disc diffusion method; type: functional; summary of the method: as §1
Staphylococcus aureus [30] = assay: Antibacterial activity against Staphylococcus aureus NCIM 2079 after 18 hrs by disc diffusion method; type: functional; summary of the method: as §7
Microsporum audouinii [31] = assay: Antifungal activity against Microsporum audouinii MUCC 545 after 48 hrs by tube dilution method; type: functional; summary of the method: as §4
[32] = Growth inhibition of DLA cells at 31.25 ug/mL after 3 hrs; type: functional; details: Mus musculus; summary of the method: as §3

SMILES	inhibition zone (IZ) (Trichophyton benhamiae [1]) [mm]	TIME [2] [h]	inhibition at 125 µg/mL [3] [%]	inhibition at 500 µg/mL [4] [%]	Time (Pontoscolex corethrurus [5]) [min]	inhibition zone (IZ) (Microsporum audouinii [6]) [mm]	TIME [7] [h]	MIC (Candida albicans [8]) [µg/mL]	CC50 [9] [µM]	inhibition at 250 µg/mL [10] [%]	inhibition at 250 µg/mL [11] [%]	MIC (Trichophyton benhamiae [12]) [µg/mL]	Time (Eudrilus [13]) [min]	CC50 [14] [µM]	Time (Pontoscolex corethrurus [15]) [min]	inhibition at 62.5 µg/mL [16] [%]	inhibition at 31.25 µg/mL [17] [%]	MIC (Bacillus subtilis [18]) [µg/mL]	inhibition zone (IZ) (Escherichia coli [19]) [mm]	inhibition zone (IZ) (Pseudomonas aeruginosa [20]) [mm]	also measured
C[C@H](NC(=O)[C@@H]1CCCN1C(=O)c1cc(-c2nc3ccc([N+](=O)[O-])cc3[nH]2)ccc1O)C(=O)O	17	0.585	14.3	34.2	31.9	12	0.436	6 (≈ 12.8 µM)	> 1070	17.9	26.3	6 (≈ 12.8 µM)	35.69	> 1070	43.55	18.4	7.14	12.5 (≈ 26.7 µM)	18	28	MIC (Escherichia coli [21]): 12.5 µg/mL (≈ 26.7 µM); inhibition zone (IZ) (Bacillus subtilis [22]): 13 mm; MIC (Staphylococcus aureus [23]): 25 µg/mL (≈ 53.5 µM); inhibition at 500 µg/mL [24]: 25%; MIC (Pseudomonas aeruginosa [25]): 6 µg/mL (≈ 12.8 µM); inhibition at 62.5 µg/mL [26]: 7.14%; inhibition at 125 µg/mL [27]: 21%; Time (Eudrilus [28]): 27.12 min; inhibition zone (IZ) (Candida albicans [29]): 22 mm; inhibition zone (IZ) (Aspergillus niger): 16 mm; inhibition zone (IZ) (Staphylococcus aureus [30]): 9 mm; MIC (Microsporum audouinii [31]): 6 µg/mL (≈ 12.8 µM); inhibition at 31.25 µg/mL [32]: 7.89%
O=C(O)[C@@H]1CCCN1C(=O)[C@@H]1CCCN1C(=O)[C@@H]1CCCN1C(=O)c1cc(-c2nc3ccc([N+](=O)[O-])cc3[nH]2)ccc1O	17	0.567	10.7	65.8	30.52	13	0.418	6 (≈ 10.2 µM)	> 847	21.4	52.6	12.5 (≈ 21.2 µM)	37.23	332	40.2	34.2	3.57	6 (≈ 10.2 µM)	17	28	MIC (Escherichia coli [21]): 25 µg/mL (≈ 42.3 µM); inhibition zone (IZ) (Bacillus subtilis [22]): 14 mm; MIC (Staphylococcus aureus [23]): 12.5 µg/mL (≈ 21.2 µM); inhibition at 500 µg/mL [24]: 28.7%; MIC (Pseudomonas aeruginosa [25]): 6 µg/mL (≈ 10.2 µM); inhibition at 62.5 µg/mL [26]: 7.14%; inhibition at 125 µg/mL [27]: 47.4%; Time (Eudrilus [28]): 26.54 min; inhibition zone (IZ) (Candida albicans [29]): 24 mm; inhibition zone (IZ) (Aspergillus niger): 17 mm; inhibition zone (IZ) (Staphylococcus aureus [30]): 11 mm; MIC (Microsporum audouinii [31]): 6 µg/mL (≈ 10.2 µM); inhibition at 31.25 µg/mL [32]: 18.4%
COC(=O)[C@H](Cc1cnc[nH]1)NC(=O)[C@H](Cc1cnc[nH]1)NC(=O)c1cc(-c2nc3cc(C)c(C)cc3[nH]2)ccc1O	15	0.305	7.14	36.8	12.22	11	0.175	6 (≈ 10.5 µM)	> 877	14.3	31.6	6 (≈ 10.5 µM)	21.78	> 877	23.75	15.8	3.57	6 (≈ 10.5 µM)	17	21	MIC (Escherichia coli [21]): 12.5 µg/mL (≈ 21.9 µM); inhibition zone (IZ) (Bacillus subtilis [22]): 13 mm; MIC (Staphylococcus aureus [23]): 12.5 µg/mL (≈ 21.9 µM); inhibition at 500 µg/mL [24]: 21.4%; MIC (Pseudomonas aeruginosa [25]): 6 µg/mL (≈ 10.5 µM); inhibition at 62.5 µg/mL [26]: 7.14%; inhibition at 125 µg/mL [27]: 21%; Time (Eudrilus [28]): 10.38 min; inhibition zone (IZ) (Candida albicans [29]): 20 mm; inhibition zone (IZ) (Aspergillus niger): 17 mm; inhibition zone (IZ) (Staphylococcus aureus [30]): 11 mm; MIC (Microsporum audouinii [31]): 6 µg/mL (≈ 10.5 µM); inhibition at 31.25 µg/mL [32]: 7.89%
COC(=O)[C@H](CCCNC(=N)N[N+](=O)[O-])NC(=O)[C@@H]1CCCN1C(=O)c1cc(I)c(-c2nc3cc(C)c(C)cc3[nH]2)c(I)c1	12	0.439	100	84.2	22.77	10	0.299	6 (≈ 7.23 µM)	84.3	100	68.4	6 (≈ 7.23 µM)	30.02	114	34.45	28.9	21.4	6 (≈ 7.23 µM)	18	27	MIC (Escherichia coli [21]): 12.5 µg/mL (≈ 15.1 µM); inhibition zone (IZ) (Bacillus subtilis [22]): 17 mm; MIC (Staphylococcus aureus [23]): 12.5 µg/mL (≈ 15.1 µM); inhibition at 500 µg/mL [24]: 100%; MIC (Pseudomonas aeruginosa [25]): 6 µg/mL (≈ 7.23 µM); inhibition at 62.5 µg/mL [26]: 35.7%; inhibition at 125 µg/mL [27]: 52.6%; Time (Eudrilus [28]): 19.43 min; inhibition zone (IZ) (Candida albicans [29]): 23 mm; inhibition zone (IZ) (Aspergillus niger): 14 mm; inhibition zone (IZ) (Staphylococcus aureus [30]): 12 mm; MIC (Microsporum audouinii [31]): 25 µg/mL (≈ 30.1 µM); inhibition at 31.25 µg/mL [32]: 15.8%

Reference: ChEMBL document CHEMBL1146375, “Synthetic studies on novel benzimidazolopeptides with antimicrobial, cytotoxic and anthelmintic potential” (2007)
